Test results published in ChEMBL document CHEMBL2346548, “Design, synthesis, and structure-activity relationship studies of tryptanthrins as antitubercular agents” (J Nat Prod, 2013).
In brackets after ≈: the same amount, converted by molar mass.

Key:
[1] = system: Mycobacterium tuberculosis; experiment: Antitubercular activity against Mycobacterium tuberculosis H37Rv incubated at 37 degC for 7 days by microplate alamar blue assay; type: functional; conditions: Mycobacterium tuberculosis, H37Rv, 168 h
Summary of the method: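 Mtb H37Rv was grown in 7H9 broth with glycerol, Casitone, 10% OADC and 0.05% Tween 80 to OD600 0.4. Compounds were 2-fold serially diluted from DMSO stocks in 7H9, and wells were inoculated at 2 × 10⁵ CFU/mL. After 7 days at 37 °C, Alamar Blue was added and read after a further 24 h. MIC was the lowest concentration preventing the blue-to-pink change.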

[2] = AUC (0 to infinity) in Sprague-Dawley rat at 5 mg/kg, iv; type: ADME, organism-based; set-up: time infinity, dose 5 mg/kg, route intravenous; conditions: plasma
[3] = molecular target: CYP3A4 (Homo sapiens, UniProt P08684); experiment: Inhibition of human recombinant CYP3A4 at 10 uM incubated for 30 mins at 37 degC using 7-benzyloxy-4-(trifluoromethyl)coumarin substrate; type: ADME; conditions: recombinant CYP3A4, probe 7-benzyloxy-4-(trifluoromethyl)coumarin
Sequence of CYP3A4 (P08684 whole entry): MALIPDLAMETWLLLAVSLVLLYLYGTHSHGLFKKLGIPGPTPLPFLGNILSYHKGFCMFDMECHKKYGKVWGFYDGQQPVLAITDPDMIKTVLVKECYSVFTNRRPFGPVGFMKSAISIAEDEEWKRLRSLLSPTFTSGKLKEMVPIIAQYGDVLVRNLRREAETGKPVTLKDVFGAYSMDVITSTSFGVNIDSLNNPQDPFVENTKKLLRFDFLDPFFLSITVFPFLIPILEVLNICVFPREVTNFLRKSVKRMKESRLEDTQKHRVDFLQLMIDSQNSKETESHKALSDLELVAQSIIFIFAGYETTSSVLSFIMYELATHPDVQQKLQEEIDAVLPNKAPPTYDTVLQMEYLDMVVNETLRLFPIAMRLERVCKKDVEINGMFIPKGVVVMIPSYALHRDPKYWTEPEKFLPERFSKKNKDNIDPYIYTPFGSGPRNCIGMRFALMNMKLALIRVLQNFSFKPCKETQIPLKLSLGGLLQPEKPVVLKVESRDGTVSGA

[4] = Protein binding in human plasma at 10 uM incubated for 8 hrs at 37 degC by equilibrium dialysis method; type: ADME, cell-free; conditions: read-out: PPB (converted)
Summary of the method: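 Equilibrium dialysis: 10 μM compound in 1% DMSO in human plasma vs 0.05 M phosphate buffer pH 7.5 across 12–14 K cutoff membrane, at least 8 h at 37 °C; HPLC-photodiode detection at 230 nm; duplicate means.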

[5] = Cmax in Sprague-Dawley rat at 20 mg/kg, po; type: ADME, organism-based; set-up: dose 20 mg/kg, route oral; conditions: in vivo
[6] = Cmax in C57BL/6 mouse at 40 mg/kg, po formulated in 20% DMSODMSO, 20% PEG400, 60% (30% HP-beta-CD in water); type: ADME, organism-based; set-up: dose 40 mg/kg, route oral; conditions: in vivo
Summary of the method: (§1)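 Female C57BL/6 mice, single 40 mg/kg oral gavage; three mice per time point; plasma at 30 min to 24 h, LC-MS; noncompartmental parameters reported as means.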

[7] = system: Mycobacterium tuberculosis; experiment: Antitubercular activity against Mycobacterium tuberculosis H37Rv incubated at 37 degC for 14 days in presence of 40% human serum by microplate alamar blue assay; type: functional; conditions: 336 h
Summary of the method: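 This is the MABA run in 7H9 broth containing 40% human serum. Compounds were 2-fold serially diluted, and wells were inoculated with H37Rv at 2 × 10⁵ CFU/mL. Incubation was at 37 °C for 14 days, then Alamar Blue was added. MIC was the lowest concentration preventing the blue-to-pink colour change.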

[8] = system: Salmonella typhimurium; experiment: Toxicity in Salmonella typhimurium TA100 assessed as compound level per well causing cytotoxicity at 0.25 to 240 ug/well in presence of rat liver S9 fraction; type: organism-based; conditions: salmonella enterica subsp. enterica serovar typhimurium
Summary of the method: (§2)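 MicroAmes: strains preincubated with or without Aroclor-induced rat liver S9, duplicate wells, six concentrations 0.25–250 μg equivalents/well; DMSO vehicle, 4-nitroquinoline-N-oxide (−S9) and 2-aminoanthracene (+S9) positive controls; revertant colonies counted; cytotoxicity noted as reduced revertants or background lawn; precipitation recorded.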

[9] = system: Mycobacterium tuberculosis; experiment: Antitubercular activity against Mycobacterium tuberculosis Erdman ATCC 35801 infected in C57BL/6 mouse assessed as viable bacterial load in lung at 200 mg/kg twice daily through gavage 5 days per week for 4 weeks starting on 10th day post-infection (reference value: 6.49 +/- 0.10 log10CFU/lung); type: functional
[10] = system: Salmonella typhimurium; experiment: Mutagenicity in Salmonella typhimurium TA98 assessed as mean revertant colonies at 0.25 to 240 ug/well in presence of rat liver S9 fraction; type: toxicity, organism-based; conditions: salmonella enterica subsp. enterica serovar typhimurium; summary of the method: as §2
[11] = system: Mycobacterium tuberculosis; experiment: Antitubercular activity against Mycobacterium tuberculosis Erdman ATCC 35801 infected in C57BL/6 mouse assessed as viable bacterial load in spleen at 200 mg/kg twice daily through gavage 5 days per week for 4 weeks starting on 10th day post-infection (reference value: 4.79 +/- 0.21 log10CFU/spleen); type: functional
[12] = system: Mycobacterium tuberculosis; experiment: Antitubercular activity against Mycobacterium tuberculosis Erdman ATCC 35801 infected in C57BL/6 mouse assessed as viable bacterial load in spleen at 200 mg/kg/day through gavage 5 days per week for 4 weeks starting on 10th day post-infection (reference value: 4.79 +/- 0.21 log10CFU/spleen); type: functional
[13] = system: Mycobacterium tuberculosis; experiment: Antitubercular activity against Mycobacterium tuberculosis Erdman ATCC 35801 infected in C57BL/6 mouse assessed as viable bacterial load in lung at 200 mg/kg/day through gavage 5 days per week for 4 weeks starting on 10th day post-infection (reference value: 6.49 +/- 0.10 log10CFU/lung); type: functional
[14] = Half life in Sprague-Dawley rat at 20 mg/kg, po; type: ADME, organism-based; set-up: dose 20 mg/kg, route oral; conditions: in vivo
[15] = system: Salmonella typhimurium; experiment: Toxicity in Salmonella typhimurium TA100 assessed as compound level per well causing cytotoxicity at 0.25 to 240 ug/well in absence of rat liver S9 fraction; type: organism-based; conditions: salmonella enterica subsp. enterica serovar typhimurium; summary of the method: as §2
[16] = system: Vero; experiment: Cytotoxicity against african green monkey Vero cells; type: cell-based, Chlorocebus sabaeus; conditions: Chlorocebus sabaeus, Vero; read-out: IC50
[17] = Elimination half life in Sprague-Dawley rat at 5 mg/kg, iv; type: ADME, organism-based; set-up: dose 5 mg/kg, route intravenous; conditions: in vivo, read-out: beta t1/2 (converted)
Summary of the method: (§3)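 Male Sprague-Dawley rats (n = 3), single 5 mg/kg iv dose as solution in PEG300/DMSO 50:50; plasma sampled 0.083–24 h, LC-MS bioanalysis; noncompartmental analysis, means.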

[18] = Half life in C57BL/6 mouse at 40 mg/kg, po formulated in 0.1% SLS; type: ADME, organism-based; set-up: dose 40 mg/kg, route oral; conditions: in vivo; summary of the method: as §1
[19] = Tmax in C57BL/6 mouse at 40 mg/kg, po formulated in 20% DMSODMSO, 20% PEG400, 60% (30% HP-beta-CD in water); type: ADME, organism-based; set-up: dose 40 mg/kg, route oral; conditions: in vivo; summary of the method: as §1
[20] = AUC (0 to infinity) in C57BL/6 mouse at 40 mg/kg, po formulated in 20% DMSODMSO, 20% PEG400, 60% (30% HP-beta-CD in water); type: ADME, organism-based; set-up: dose 40 mg/kg, route oral, time infinity; conditions: plasma
[21] = system: Mycobacterium tuberculosis; experiment: Antitubercular activity against non-replicating Mycobacterium tuberculosis H37Rv incubated for 10 days by LORA method; type: functional; conditions: 240 h
Summary of the method: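 H37Rv carrying pFCA-luxAB was adapted to low oxygen by gradual self-depletion in a sealed, slowly stirred flask. It was then exposed to compounds for 10 days under anaerobic conditions. Cultures recovered for 28 h in ambient oxygen before n-decanal substrate was added and luminescence read. MIC was the lowest concentration giving a 90% reduction in luminescence versus untreated controls.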

[22] = Tmax in Sprague-Dawley rat at 20 mg/kg, po; type: ADME, organism-based; set-up: dose 20 mg/kg, route oral; conditions: in vivo
[23] = AUC (0 to infinity) in Sprague-Dawley rat at 20 mg/kg, po; type: ADME, organism-based; set-up: time infinity, dose 20 mg/kg, route oral; conditions: plasma
[24] = Metabolic stability in human liver microsomes assessed as parent compound remaining at 1 uM incubated for 1 hr by HPLC-MS/MS method; type: ADME, Microsome; conditions: read-out: Stability
Summary of the method: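 Pooled mixed-gender human liver microsomes (0.3 mg/mL protein), 1 μM compound with NADP-regenerating system in phosphate buffer pH 7.4, 1 h at 37 °C; parent measured at start and end by HPLC-MS/MS; duplicate means.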

[25] = Tmax in C57BL/6 mouse at 40 mg/kg, po formulated in 0.1% SLS; type: ADME, organism-based; set-up: dose 40 mg/kg, route oral; conditions: in vivo; summary of the method: as §1
[26] = system: Salmonella typhimurium; experiment: Mutagenicity in Salmonella typhimurium TA98 assessed as mean revertant colonies at 0.25 to 240 ug/well in absence of rat liver S9 fraction; type: toxicity, organism-based; conditions: salmonella enterica subsp. enterica serovar typhimurium; summary of the method: as §2
[27] = Volume of distribution in Sprague-Dawley rat at 5 mg/kg, iv; type: ADME, organism-based; set-up: dose 5 mg/kg, route intravenous; conditions: in vivo; summary of the method: as §3
[28] = Clearance in Sprague-Dawley rat at 5 mg/kg, iv; type: ADME, organism-based; set-up: dose 5 mg/kg, route intravenous; conditions: in vivo; summary of the method: as §3

With `O=C1C2=Nc3ccccc3CN2c2ccc(Cl)cc21` the MIC [1] was 0.125 mg/L (≈ 0.465 µM), the AUC(0-inf) [2] was 0.93 µg·h/mL and the inhibition at 0.5 h, 10 µM [3] was 1%. It also gave a fraction unbound at 8 h, 10 µM [4] of 0.013, a Cmax [5] of 0.05 µg/mL and a Cmax [6] of 0.371 µg/mL. The MIC [7] was 0.125 mg/L, the Activity [8] was “>= 2.5 ug” and the log10cfu [9] was 6.64. For the same molecule, the Activity [10] was “Non-toxic”, the log10cfu [11] was 4.89 and the log10cfu [12] was 4.85. For the same molecule, the log10cfu [13] was 6.58, the half-life [14] was 3.33 h and the Activity [15] was “>= 2.5 ug”. The IC50 [16] was 40 mg/L (≈ 149 µM), the half-life [17] was 1.42 h and the half-life [18] was 3.08 h. The Tmax [19] was 1.5 h, the AUC(0-inf) [20] was 0.968 µg·h/mL and the MIC90 [21] was 24 mg/L (≈ 89.3 µM). The Tmax [22] was 2 h, the AUC(0-inf) [23] was 0.3 µg·h/mL and the remaining at 1 h, 1 µM [24] was 53%. For the same molecule, the Tmax [25] was 1 h, the Activity [26] was “Non-toxic” and the Vd [27] was 11.7 L/kg. It also gave a clearance [28] of 5.57 L/h/kg.
